Converted amounts (≈) assume the structure as drawn.
Assays:
Type in all cases: functional
Escherichia coli [1] = test: Antibacterial activity against tetracycline sulfamethoxazole streptomycin kanamycin-resistant Escherichia coli isolate M66-6 carrying qnrB19 gene
In short: (§1)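 MICs determined by broth microdilution following CLSI guidelines, with E. coli ATCC 25922 as quality-control strain in every run. Disk diffusion susceptibility was also performed per CLSI.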

Escherichia coli [2] = test: Antibacterial activity against ampicillin sulfamethoxazole streptomycin kanamycin-resistant Escherichia coli isolate V6-9 carrying qnrB19 gene; in short: as §1
Escherichia coli [3] = test: Antibacterial activity against ampicillin tetracyclin streptomycin kanamycin-resistant Escherichia coli isolate V32-1 carrying qnrB19 gene; in short: as §1
Escherichia coli [4] = test: Antibacterial activity against ampicillin tetracycline trimethoprim sulfamethoxazole streptomycin-resistant Escherichia coli isolate Y6-7 carrying qnrB19 gene; in short: as §1
Escherichia coli [5] = test: Antibacterial activity against Escherichia coli HB101; in short: as §1
Escherichia coli [6] = test: Antibacterial activity against tetracycline trimethoprim sulfamethoxazole kanamycin-resistant Escherichia coli isolate C14-9 carrying qnrB19 gene; in short: as §1

SMILES | MIC (Escherichia coli [1]) | MIC (Escherichia coli [2]) | MIC (Escherichia coli [3]) | MIC (Escherichia coli [4]) | MIC (Escherichia coli [5]) | MIC (Escherichia coli [6])
CCn1cc(C(=O)O)c(=O)c2cc(F)c(N3CCNCC3)cc21 [NORFLOXACIN] | 0.25 µg/mL (≈ 0.783 µM) | 0.5 µg/mL (≈ 1.57 µM) | 0.25 µg/mL (≈ 0.783 µM) | 0.25 µg/mL (≈ 0.783 µM) | 3 ng/mL (≈ 0.00939 µM) | 0.5 µg/mL (≈ 1.57 µM)
CCn1cc(C(=O)O)c(=O)c2ccc(C)nc21 [NALIDIXIC ACID] | 16 µg/mL (≈ 68.9 µM) | 32 µg/mL (≈ 138 µM) | 32 µg/mL (≈ 138 µM) | 16 µg/mL (≈ 68.9 µM) | 4000 ng/mL (≈ 17.2 µM) | 32 µg/mL (≈ 138 µM)
C[C@H]1COc2c(N3CCN(C)CC3)c(F)cc3c(=O)c(C(=O)O)cn1c23.C[C@H]1COc2c(N3CCN(C)CC3)c(F)cc3c(=O)c(C(=O)O)cn1c23.O [LEVOFLOXACIN] |  | 0.25 µg/mL | 0.25 µg/mL |  | 7.5 ng/mL | 0.25 µg/mL

Reference: ChEMBL document CHEMBL1240376, “Characterization of small ColE-like plasmids mediating widespread dissemination of the qnrB19 gene in commensal enterobacteria” (2010)
